{"data": "Measured values gathered from unrelated publications", "target": "Serine/threonine-protein kinase DCLK1 (DCLK1, Homo sapiens, UniProt O15075)", "Sequence (O15075 1-740, as in one of the studies)": "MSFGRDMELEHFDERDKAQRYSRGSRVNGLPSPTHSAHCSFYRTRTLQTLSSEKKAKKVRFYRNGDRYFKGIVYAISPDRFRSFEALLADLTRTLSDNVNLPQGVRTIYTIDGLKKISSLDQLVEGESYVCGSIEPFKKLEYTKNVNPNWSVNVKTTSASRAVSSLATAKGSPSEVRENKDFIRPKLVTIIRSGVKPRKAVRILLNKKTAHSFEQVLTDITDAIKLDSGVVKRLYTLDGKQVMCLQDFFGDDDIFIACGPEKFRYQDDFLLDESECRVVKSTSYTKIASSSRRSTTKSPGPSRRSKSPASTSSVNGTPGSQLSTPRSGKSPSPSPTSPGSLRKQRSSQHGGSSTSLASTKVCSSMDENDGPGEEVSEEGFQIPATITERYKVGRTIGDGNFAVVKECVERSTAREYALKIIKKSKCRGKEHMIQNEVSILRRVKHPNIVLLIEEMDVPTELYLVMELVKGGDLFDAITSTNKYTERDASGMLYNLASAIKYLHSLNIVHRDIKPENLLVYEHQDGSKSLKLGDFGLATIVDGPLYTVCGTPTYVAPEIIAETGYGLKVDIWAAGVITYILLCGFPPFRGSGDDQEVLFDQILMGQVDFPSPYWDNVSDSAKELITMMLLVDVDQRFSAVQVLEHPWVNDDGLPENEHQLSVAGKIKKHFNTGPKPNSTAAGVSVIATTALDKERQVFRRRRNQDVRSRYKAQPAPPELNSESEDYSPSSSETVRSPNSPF", "note": "Protocols differ between the studies behind these lines."}
{"SMILES": "C1=C/COCc2cc(ccc2OCCN2CCCC2)Nc2nccc(n2)-c2cccc(c2)COC/1", "test": "cell-free assay", "conditions": "0.1 µM", "quantity": "remaining signal", "result": "100%"}
{"SMILES": "CCCCC(=O)Nc1ccc(-c2ccc3ncn(CCC)c(=O)c3c2)cn1", "test": "binding, competition with immobilised ligand", "conditions": "0.5 µM", "quantity": "remaining binding", "result": "68%"}
{"SMILES": "CC#CC(=O)N1CCC[C@H]1c1nc(-c2ccc(C(=O)Nc3ccccn3)cc2)c2c(N)nccn12", "test": "enzyme activity, inhibitor", "conditions": "1 µM", "quantity": "inhibition", "result": "15%"}
{"SMILES": "C[C@H]1CC[C@H](n2c3cnccc3c3cnc(Nc4ccc5c(n4)CCN(C(=O)CO)C5)nc32)CC1", "test": "cell-free assay", "conditions": "1 µM", "quantity": "remaining signal", "result": "75%"}
{"SMILES": "COc1ccc2oc(-c3ccc4nc(N)oc4c3)c/c(=N\\c3ccccc3NC(=O)CCN)c2c1", "test": "binding", "conditions": "1 µM", "quantity": "remaining binding", "result": "96%"}
{"SMILES": "N#Cc1ccc(NC(=O)Nc2ccccc2)cc1", "test": "cell-free assay, competition with immobilised ligand", "conditions": "25 µM", "quantity": "remaining binding", "result": "91%"}
{"SMILES": "CN1CCN(C(=O)c2ccc(NC(=O)Nc3ccc(N(C)c4ccnc(Nc5ccc(CS(C)(=O)=O)cc5)n4)cc3)cc2)CC1", "test": "binding, competition with immobilised ligand", "conditions": "1 µM", "quantity": "remaining binding", "result": "97%"}
{"SMILES": "C=CC(=O)N1CCC([C@@H]2CCNc3c(C(N)=O)c(-c4ccc(Oc5ccccc5)cc4)nn32)CC1", "test": "enzyme activity, inhibitor", "conditions": "1 µM", "quantity": "inhibition", "result": "41%"}
{"SMILES": "CC(C)S(=O)(=O)c1ccc2nccc(Nc3ccc4sc(C5CCCC5)nc4c3)c2c1", "test": "enzyme activity, inhibitor", "conditions": "1 µM", "quantity": "activity vs control", "result": "102%"}
